Results as given in article PMC7125830 (Antiviral Research, 1999).

Key:
[1] = tested on: Vero cells; experiment: Initial cytotoxicity study; type: cell-based, African green monkey; conditions: at 100 μM concentration
Summary of the method: (§1)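 Confluent monolayers in triplicate wells of 24-well plates, exposed to compounds diluted from 0.1M DMSO stocks in growth medium (final 10−4 M to 10−8 M). A DMSO co-solvent control was run for each dilution and compared with cell controls. Cytotoxicity scored by abnormal morphology: clumping, detachment or rounding up of cells. Scored +/−.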

[2] = tested on: HSV-1 McKrae strain; experiment: Plaque reduction assay, HSV-1 in Vero cells; type: cell-based, herpes simplex virus type 1; conditions: Human alphaherpesvirus 1, Vero, 96 h
Summary of the method: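 Confluent Vero monolayers in 24-well plates infected with 100 pfu McKrae strain per well, adsorbed 1 h at 37°C, washed with Hanks' BSS. Agar overlay containing compound dilutions applied to triplicate wells, alongside triplicate cell and virus controls. Day 4: methanol:acetic acid (3:1) fixation, 1% crystal violet stain, plaque count. IC50 calculated from dose-response plots; selectivity index taken as TC50/IC50.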

[3] = tested on: A549 cells; experiment: Initial cytotoxicity study; type: cell-based, Human; conditions: at 100 μM concentration
Summary of the method: as §1

Compound	Cytotoxicity [1]	IC50 [2]	Cytotoxicity [3]
Nc1nc2c(ncn2COCCO)c(=O)[nH]1 [Acyclovir, acyclovir]	− (Vero cells)	1800 nM	
Nc1ccn(C[C@@H](CO)OCP(=O)(O)O)c(=O)n1 [Cidofovir]			− (A549 cells)
